Results taken from ChEMBL document CHEMBL4049424, “Hydroxypyridinone and 5-Aminolaevulinic Acid Conjugates for Photodynamic Therapy” (J Med Chem, 2017).

Tests used:
KB [1] = test: Phototoxicity in human KB cells assessed as reduction in cell viability preincubated for 4 hrs followed by irradiation with blue light at 2.5 J/cm2 and subsequent incubation for 18 hrs measured after 24 hrs post treatment by MTT assay; format: functional; details: for CC50: light or radiation study, read-out: LD50 (the source's name)
In short: (§1)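 Cells seeded ~5 × 10^4 per well, grown 48 h, washed with PBS, then 4 h with compound (five concentrations within 1–100 μM, triplicate, three untreated control wells per plate). Irradiated with blue light, peak ~420 nm, 2.5 J/cm². Medium replaced, cells kept a further 18 h. MTT read at A570 24 h after treatment; survival expressed as percentage of control. LD50 taken from two sets of experiments.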

MCF7 = test: Phototoxicity in human MCF7 cells assessed as reduction in cell viability preincubated for 4 hrs followed by irradiation with blue light at 2.5 J/cm2 and subsequent incubation for 18 hrs measured after 24 hrs post treatment by MTT assay; format: functional; details: for CC50: MCF7, light or radiation study, read-out: LD50 (the source's name); in short: as §1
MCF7R = test: Phototoxicity in human doxorubicin resistant MCF7/R cells assessed as reduction in cell viability preincubated for 4 hrs followed by irradiation with blue light at 2.5 J/cm2 and subsequent incubation for 18 hrs measured after 24 hrs post treatment by MTT assay; format: functional; details: for CC50: light or radiation study, read-out: LD50 (the source's name); in short: as §1
KB [2] = test: Dark toxicity against human KB cells at 200 uM preincubated for 4 hrs followed by compound washout measured after 24 hrs by MTT assay; format: cell-based
In short: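 Dark toxicity in KB cells: 200 μM compound for 4 h with no light, removed, cells kept 24 h. Viability by MTT (2 h, A570 after DMSO solubilisation), given as % of untreated controls. Triplicate.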

[3] = Drug metabolism in human MCF7 cells assessed as formation of protoporphyrin 9 preincubated for 2 hrs followed by compound washout measured after 24 hrs by HPLC-based fluorescence analysis; format: ADME, cell-based; details: mcf7, 24 h
In short: (§2)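 Cells given ALA or conjugate for 2 h at 37 °C, then fresh medium without compound. At 24 h, lysed in CelLytic (15 min, room temperature), scraped and spun 1800g for 10 min. Supernatant PpIX read by fluorescence at 405/635 nm and normalised per mg protein (BCA). Untreated blanks subtracted.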

[4] = Drug metabolism in human doxorubicin resistant MCF7/R cells assessed as formation of protoporphyrin 9 at 100 uM after 6 hrs by fluorescence spectrometer; format: ADME, cell-based; details: mcf7r
In short: (§3)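 MCF-7R monolayers exposed 6 h at 37 °C to ALA, conjugates or ALA hexyl/octyl esters at 1–100 μM in serum-free medium. PpIX emission at 635 nm (405 nm excitation; spectra 600–750 nm) read in wells. Untreated controls subtracted; mean of triplicates in arbitrary units.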

KB [5] = test: Dark toxicity against human KB cells assessed as cell survival at 100 uM after 24 hrs by MTT assay; format: cell-based
[6] = Drug metabolism in human KB cells assessed as formation of protoporphyrin 9 preincubated for 2 hrs followed by compound washout measured after 24 hrs by HPLC-based fluorescence analysis; format: ADME, cell-based; in short: as §2
[7] = Drug metabolism in human doxorubicin resistant MCF7/R cells assessed as formation of protoporphyrin 9 preincubated for 2 hrs followed by compound washout measured after 24 hrs by HPLC-based fluorescence analysis; format: ADME, cell-based; details: mcf7r; in short: as §2
[8] = Drug metabolism in human doxorubicin resistant MCF7/R cells assessed as formation of protoporphyrin 9 at 1 to 100 uM after 6 hrs by fluorescence spectrometer relative to ALA; format: ADME, cell-based; details: mcf7r; in short: as §3
[9] = Drug metabolism in human doxorubicin resistant MCF7/R cells assessed as formation of protoporphyrin 9 after 6 hrs by fluorescence spectrometer; format: ADME, cell-based; details: mcf7r; in short: as §3
[10] = Drug metabolism in human KB cells assessed as formation of protoporphyrin 9 at 50 uM after 2 to 24 hrs by fluorescence spectrometer; format: ADME, cell-based
In short: (§4)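 KB monolayers (48 h after seeding ~5×10^4/well) washed, then given prodrug or ALA at 50 μM in serum-free medium at 37 °C. PpIX fluorescence read in wells at 2, 4, 6 and 24 h, excitation 405 nm, emission 635 nm. Untreated wells subtracted for autofluorescence; mean intensity in arbitrary units, triplicate.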

[11] = Drug metabolism in human KB cells assessed as protoporphyrin 9 formation at 500 uM preincubated for 1 hr at 4 degC followed by compound washout and subsequent incubation for 4 hrs at 37 degC by fluorescence spectrometer; format: ADME, cell-based
In short: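 KB cells exposed 1 h to 500 μM prodrug in clear medium at either 4 °C or 37 °C, plates foil-wrapped. Compound then removed, PBS rinse, fresh medium, both plates 4 h at 37 °C. PpIX read in wells at 405/635 nm after subtracting untreated wells.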

[12] = Drug metabolism in human MCF7 cells assessed as formation of protoporphyrin 9 at 50 uM after 6 hrs by fluorescence spectrometer; format: ADME, cell-based; details: mcf7, 6 h
In short: (§5)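 MCF-7 or MCF-7R cells incubated 6 h at 37 °C with 50 μM conjugate, or with 50 μM ALA and HPO as a 1:1 mixture, in serum-free medium. PpIX fluorescence read in wells at 405/635 nm, untreated-well values subtracted, triplicate.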

[13] = Drug metabolism in human KB cells assessed as formation of protoporphyrin 9 at 100 uM after 6 to 24 hrs by fluorescence spectrometer; format: ADME, cell-based
In short: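 Time course in KB cells at 37 °C after 100 μM conjugate, ALA, or 1:1 ALA + HPO mixture in serum-free medium. Well PpIX fluorescence read at 405 nm excitation / 635 nm emission, control autofluorescence subtracted, triplicate means.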

[14] = Drug metabolism in human KB cells assessed as formation of protoporphyrin 9 at 50 uM after 24 hrs by fluorescence spectrometer relative to ALA; format: ADME, cell-based; in short: as §4
KB [15] = test: Phototoxicity in human KB cells assessed as cell survival at 10 uM preincubated for 4 hrs followed by irradiation with blue light at 2.5 J/cm2 and subsequent incubation for 18 hrs measured after 24 hrs post treatment by MTT assay relative to control; format: functional; details: light or radiation study, read-out: Survival; in short: as §1
[16] = Prodrug conversion in human KB cells assessed as accumulation of ALA at 100 uM after 2 hrs by HPLC-based fluorescence analysis relative to ALA; format: ADME, cell-based
In short: (§6)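 KB or MCF-7R cells incubated 2 h with 100 μM ALA or conjugate, then extracted with CelLytic. Lysate ALA derivatised with acetylacetone/ethanol/water (15/45/40) plus 10% formaldehyde at 100 °C for 10 min. Analysed by C18 HPLC with fluorescence detection (excitation 370 nm, emission 460 nm) against spiked-lysate calibration. Normalised per mg protein.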

[17] = Prodrug conversion in human doxorubicin resistant MCF7/R cells assessed as accumulation of ALA at 100 uM after 2 hrs by HPLC-based fluorescence analysis relative to ALA; format: ADME, cell-based; details: mcf7r; in short: as §6
[18] = Drug metabolism in human doxorubicin resistant MCF7/R cells assessed as formation of protoporphyrin 9 at 1 to 100 uM after 6 hrs by fluorescence spectrometer; format: ADME, cell-based; details: mcf7r
In short: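 Cells seeded ~5 × 10^4 per well and grown 48 h, washed with PBS. Then 6 h at 37 °C with 1–100 μM prodrug in serum-free medium. PpIX fluorescence read with excitation 405 nm and emission 635 nm (scan 600–750 nm, 515 nm long-pass filter). Values are mean intensity in arbitrary units after subtracting no-prodrug control wells. Triplicate.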

[19] = Drug metabolism in human doxorubicin resistant MCF7/R cells assessed as formation of protoporphyrin 9 at 50 uM after 6 hrs by fluorescence spectrometer; format: ADME, cell-based; details: mcf7r; in short: as §5

SMILES	Activity (KB [1])	CC50 (KB [1]) [µM]	Activity (MCF7)	CC50 (MCF7) [µM]	Activity (MCF7R)	CC50 (MCF7R) [µM]	Activity (KB [2])	Drug metabolism [3]	Activity (KB [5])	Drug metabolism [6]	Drug metabolism [7]	Drug metabolism [9]	Drug metabolism [11]	Drug metabolism [12]	Drug metabolism [13]	Flu intensity [18] [a.u.]	Drug metabolism [19]	further results
CCc1c(O)c(=O)ccn1CCOC(=O)CCC(=O)CN.Cl	Dose-dependent effect	115	Dose-dependent effect	124	Dose-dependent effect	122	Non-Toxic	Metabolite_Detected	Non-Toxic	–	–	–	–	–	–	–	–	Drug metabolism [4]: Metabolite_Notdetected
CC(O)c1c(O)c(=O)ccn1CCCCCCOC(=O)CCC(=O)CN.Cl (configuration not stated)	Dose-dependent effect	24.1	Dose-dependent effect	16.6	Dose-dependent effect	8.4	Non-Toxic	–	Non-Toxic	Metabolite_Detected	Metabolite_Detected	–	–	–	–	–	–	fold change (FC) [8]: > 10
CCc1c(O)c(=O)ccn1CCCCCCCCCCOC(=O)CCC(=O)CN.Cl	Dose-dependent effect	2.3	Dose-dependent effect	8.1	Dose-dependent effect	3.9	Non-Toxic	Metabolite_Detected	Non-Toxic	Metabolite_Detected	Metabolite_Detected	Dose-dependent effect	Metabolite_Detected	Metabolite_Detected	Metabolite_Detected	2 to 25	Metabolite_Detected	Drug metabolism [10]: Metabolite_Detected; fold change (FC) [14]: 10.2; viability at 10 µM (KB [15]): < 6%; fold change (FC) [16]: 8; fold change (FC) [17]: 8
CCc1c(O)c(=O)ccn1CCCCCCCCCCCCOC(=O)CCC(=O)CN.Cl	Dose-dependent effect	2.5	Dose-dependent effect	12.9	Dose-dependent effect	5.5	Non-Toxic	Metabolite_Detected	Non-Toxic	Metabolite_Detected	Metabolite_Detected	Dose-dependent effect	Metabolite_Detected	Metabolite_Detected	Metabolite_Detected	2 to 25	Metabolite_Detected	Drug metabolism [10]: Metabolite_Detected; fold change (FC) [14]: 9.2; viability at 10 µM (KB [15]): < 6%
CCc1c(O)c(=O)ccn1CCCCOC(=O)CCC(=O)CN.Cl	Dose-dependent effect	65.1	Dose-dependent effect	76.5	Dose-dependent effect	61.2	Non-Toxic	Metabolite_Detected	Non-Toxic	–	–	Dose-dependent effect	Metabolite_Detected	–	–	2 to 25	–	–
CCc1c(O)c(=O)ccn1CCCCCCOC(=O)CCC(=O)CN.Cl	Dose-dependent effect	5.2	Dose-dependent effect	13.4	Dose-dependent effect	8.1	Non-Toxic	Metabolite_Detected	Non-Toxic	Metabolite_Detected	Metabolite_Detected	Dose-dependent effect	Metabolite_Detected	Metabolite_Detected	Metabolite_Detected	2 to 25	Metabolite_Detected	fold change (FC) [8]: > 15
CNC(=O)c1c(O)c(=O)ccn1CCCCCCOC(=O)CCC(=O)CN.Cl	Dose-dependent effect	108	Dose-dependent effect	113	Dose-dependent effect	104	Non-Toxic	–	Non-Toxic	–	–	–	–	–	–	–	–	Drug metabolism [18]: Metabolite_Notdetected
